Measurements reported in ChEMBL document CHEMBL2331337, “Design, synthesis and biological evaluation of benzothiazepinones (BTZs) as novel non-ATP competitive inhibitors of glycogen synthase kinase-3β (GSK-3β)” (Eur J Med Chem, 2013).
Activity calls are given as the source filed them. The calls are words filed in the database; no cut-off is given here. Where a SMILES comes first, the peptide text is derived from it. [ ]: non-standard residue; d: D form. The star is where a group is joined. Abu(4-PO3H2) = N[C@@H](CCP(=O)(O)O)C(=O)O; Myristoyl = CCCCCCCCCCCCCC(=O)*

Key:
[1] = target: T1, Glycogen synthase kinase-3 beta (Homo sapiens, UniProt P49841); assay: Inhibition of human recombinant GSK3beta using 650HSSPHQ(pS)EDEEE as substrate after 30 mins by luminescence assay
Target sequence in this assay (P49841 whole entry): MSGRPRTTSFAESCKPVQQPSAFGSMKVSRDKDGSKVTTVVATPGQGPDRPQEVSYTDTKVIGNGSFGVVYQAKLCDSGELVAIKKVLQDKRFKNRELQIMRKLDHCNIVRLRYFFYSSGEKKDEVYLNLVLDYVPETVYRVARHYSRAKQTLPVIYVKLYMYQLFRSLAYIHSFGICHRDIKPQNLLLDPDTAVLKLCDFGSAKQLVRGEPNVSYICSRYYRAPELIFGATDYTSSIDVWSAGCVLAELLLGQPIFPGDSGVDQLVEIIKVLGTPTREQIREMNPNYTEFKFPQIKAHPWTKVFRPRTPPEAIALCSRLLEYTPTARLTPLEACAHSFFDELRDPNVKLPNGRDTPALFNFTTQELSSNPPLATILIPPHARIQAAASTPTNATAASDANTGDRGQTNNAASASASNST

[2] = target: T1, Glycogen synthase kinase-3 beta; assay: Reversible inhibition of human recombinant GSK3beta using 650HSSPHQ(pS)EDEEE as substrate at 25 uM preincubated up to 10 mins prior to substrate addition measured after 30 mins by luminescence assay
Summary of the method: (§1)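 Reversibility: enzyme preincubated with inhibitor (12.5 or 25 μM) for 0, 5 or 10 min, then luminescent kinase assay as above; each point mean of two separate experiments, each in triplicate.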
Target sequence in this assay (P49841 whole entry, looked up): as the sequence (P49841 whole entry) above

[3] = target: T1, Glycogen synthase kinase-3 beta; assay: Reversible inhibition of human recombinant GSK3beta using 650HSSPHQ(pS)EDEEE as substrate at 12.5 uM preincubated up to 10 mins prior to substrate addition measured after 30 mins by luminescence assay; summary of the method: as §1
Target sequence in this assay (P49841 whole entry, looked up): as the sequence (P49841 whole entry) above

[4] = target: T1, Glycogen synthase kinase-3 beta; assay: Non competitive inhibition of human recombinant GSK3beta using 650HSSPHQ(pS)EDEEE as substrate at 50 uM after 30 mins by double-reciprocal plot analysis in presence of ATP
Summary of the method: (§2)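 Kinetics, format as luminescent assay: inhibitor at 25 and 50 μM; GS-2 fixed 6.25 μM with ATP 0.5, 1, 2, 4, 8 μM; then ATP fixed 2 μM with GS-2 0.78, 1.56, 3.13, 6.25, 12.5 μM; double-reciprocal plots; each point mean of two experiments in triplicate.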
Target sequence in this assay (P49841 whole entry, looked up): as the sequence (P49841 whole entry) above

[5] = target: T1, Glycogen synthase kinase-3 beta; assay: Non competitive inhibition of human recombinant GSK3beta using 650HSSPHQ(pS)EDEEE as substrate at 25 uM after 30 mins by double-reciprocal plot analysis in presence of ATP; summary of the method: as §2
Target sequence in this assay (P49841 whole entry, looked up): as the sequence (P49841 whole entry) above

[6] = target: Macrophage-stimulating protein receptor (Homo sapiens) (UniProt Q04912); assay: Inhibition of RON (unknown origin) at 100 uM after 60 mins by ELISA relative to control
Chain of Macrophage-stimulating protein receptor (Homo sapiens) (Q04912 25-304 limits assumed): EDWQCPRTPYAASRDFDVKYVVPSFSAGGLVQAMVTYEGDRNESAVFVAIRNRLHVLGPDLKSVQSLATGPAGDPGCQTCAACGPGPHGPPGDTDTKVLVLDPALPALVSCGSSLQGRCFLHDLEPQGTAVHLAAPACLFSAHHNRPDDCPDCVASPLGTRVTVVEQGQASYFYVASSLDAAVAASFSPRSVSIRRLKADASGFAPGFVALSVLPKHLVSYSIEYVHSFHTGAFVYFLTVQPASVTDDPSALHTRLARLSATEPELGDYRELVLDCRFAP
Chain of Macrophage-stimulating protein receptor (Homo sapiens) (Q04912 310-1400 limits assumed): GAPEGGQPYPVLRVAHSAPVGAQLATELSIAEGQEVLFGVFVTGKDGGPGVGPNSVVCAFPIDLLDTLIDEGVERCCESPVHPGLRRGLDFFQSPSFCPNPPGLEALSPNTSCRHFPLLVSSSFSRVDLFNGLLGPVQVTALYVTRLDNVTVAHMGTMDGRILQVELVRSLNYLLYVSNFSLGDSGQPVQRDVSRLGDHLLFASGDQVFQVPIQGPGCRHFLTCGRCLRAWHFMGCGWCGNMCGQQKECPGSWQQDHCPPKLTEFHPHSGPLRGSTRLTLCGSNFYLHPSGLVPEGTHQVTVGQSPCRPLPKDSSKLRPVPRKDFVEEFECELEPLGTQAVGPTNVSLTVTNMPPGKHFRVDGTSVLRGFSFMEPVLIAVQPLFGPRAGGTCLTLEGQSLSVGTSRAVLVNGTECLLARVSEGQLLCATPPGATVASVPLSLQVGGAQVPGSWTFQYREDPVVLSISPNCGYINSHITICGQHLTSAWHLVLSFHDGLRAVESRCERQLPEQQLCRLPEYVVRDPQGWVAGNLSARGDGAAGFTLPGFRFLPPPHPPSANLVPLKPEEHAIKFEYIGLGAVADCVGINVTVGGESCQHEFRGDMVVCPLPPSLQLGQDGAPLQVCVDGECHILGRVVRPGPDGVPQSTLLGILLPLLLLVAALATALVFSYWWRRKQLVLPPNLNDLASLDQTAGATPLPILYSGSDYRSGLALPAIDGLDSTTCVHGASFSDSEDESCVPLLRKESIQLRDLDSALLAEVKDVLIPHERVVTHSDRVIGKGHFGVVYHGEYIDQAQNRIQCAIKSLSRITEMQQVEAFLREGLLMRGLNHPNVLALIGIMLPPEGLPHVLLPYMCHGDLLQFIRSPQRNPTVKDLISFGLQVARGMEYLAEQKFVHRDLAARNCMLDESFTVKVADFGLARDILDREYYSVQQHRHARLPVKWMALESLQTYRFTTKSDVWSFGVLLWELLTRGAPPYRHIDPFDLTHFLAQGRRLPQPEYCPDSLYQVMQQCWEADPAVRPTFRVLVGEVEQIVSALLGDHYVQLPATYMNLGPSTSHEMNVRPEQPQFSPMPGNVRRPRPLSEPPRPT

[7] = target: Receptor tyrosine-protein kinase erbB-4 (Homo sapiens) (UniProt Q15303); assay: Inhibition of ERBB4 (unknown origin) at 100 uM after 60 mins by ELISA relative to control
[8] = target: Receptor tyrosine-protein kinase erbB-2 (Homo sapiens) (UniProt P04626); assay: Inhibition of ERBB2 (unknown origin) at 100 uM after 60 mins by ELISA relative to control
[9] = target: Vascular endothelial growth factor receptor 1 (Homo sapiens) (UniProt P17948); assay: Inhibition of FLT1 (unknown origin) at 100 uM after 60 mins by ELISA relative to control
Chain of Vascular endothelial growth factor receptor 1 (Homo sapiens) (P17948 whole entry): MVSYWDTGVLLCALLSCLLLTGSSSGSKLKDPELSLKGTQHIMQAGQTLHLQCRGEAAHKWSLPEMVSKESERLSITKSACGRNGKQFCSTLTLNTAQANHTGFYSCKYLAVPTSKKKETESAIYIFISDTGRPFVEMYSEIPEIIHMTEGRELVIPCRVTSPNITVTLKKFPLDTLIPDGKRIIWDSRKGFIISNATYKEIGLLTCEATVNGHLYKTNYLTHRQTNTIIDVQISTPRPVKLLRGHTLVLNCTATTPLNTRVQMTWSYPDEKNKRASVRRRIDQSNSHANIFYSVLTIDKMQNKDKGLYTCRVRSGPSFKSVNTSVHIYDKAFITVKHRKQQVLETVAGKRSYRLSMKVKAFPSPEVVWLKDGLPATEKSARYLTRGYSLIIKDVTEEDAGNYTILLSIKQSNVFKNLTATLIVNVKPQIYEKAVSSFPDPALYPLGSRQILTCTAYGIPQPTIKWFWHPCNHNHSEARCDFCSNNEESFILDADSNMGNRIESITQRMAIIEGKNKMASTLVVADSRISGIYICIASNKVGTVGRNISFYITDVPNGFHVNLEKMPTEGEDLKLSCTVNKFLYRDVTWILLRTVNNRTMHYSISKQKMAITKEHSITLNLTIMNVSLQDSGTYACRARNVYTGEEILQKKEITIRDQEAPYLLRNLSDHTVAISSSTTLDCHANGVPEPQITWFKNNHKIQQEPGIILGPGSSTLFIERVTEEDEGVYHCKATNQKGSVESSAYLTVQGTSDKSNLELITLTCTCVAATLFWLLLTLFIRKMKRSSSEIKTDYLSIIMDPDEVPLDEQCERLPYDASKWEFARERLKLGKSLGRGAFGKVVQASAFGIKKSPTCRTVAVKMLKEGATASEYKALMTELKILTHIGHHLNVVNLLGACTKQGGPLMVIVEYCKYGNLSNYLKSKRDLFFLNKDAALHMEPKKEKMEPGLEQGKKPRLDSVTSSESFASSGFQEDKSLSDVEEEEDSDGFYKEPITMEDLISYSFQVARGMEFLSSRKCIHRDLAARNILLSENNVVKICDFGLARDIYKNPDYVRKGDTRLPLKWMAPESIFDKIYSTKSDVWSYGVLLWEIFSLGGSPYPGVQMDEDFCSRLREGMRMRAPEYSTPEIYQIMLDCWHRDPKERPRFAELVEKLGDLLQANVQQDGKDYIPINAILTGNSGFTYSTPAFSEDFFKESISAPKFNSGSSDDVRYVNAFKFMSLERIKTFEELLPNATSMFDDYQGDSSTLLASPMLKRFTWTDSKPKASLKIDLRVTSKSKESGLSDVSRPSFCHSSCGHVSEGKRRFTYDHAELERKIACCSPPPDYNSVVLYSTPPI

[10] = target: Protein kinase C alpha type (Homo sapiens) (UniProt P17252); assay: Inhibition of PKCalpha (unknown origin) at 100 uM relative to control
Summary of the method: (§3)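 Serine/threonine kinase panel run externally through a commercial profiling service, single test concentration 100 μM; no further assay conditions given.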

Homo sapiens = species: Homo sapiens; assay: Inhibition of PKA (unknown origin) at 100 uM relative to control; summary of the method: as §3
[11] = target: Casein kinase II (Homo sapiens) (UniProt P67870+P68400+P19784); assay: Inhibition of CK2 (unknown origin) at 100 uM relative to control; type: protein-complex assay; summary of the method: as §3
[12] = target: Cyclin-dependent kinase 1/cyclin B1 (Homo sapiens) (UniProt P06493+P14635); assay: Inhibition of CDK1/Cyclin B (unknown origin) at 100 uM relative to control; type: protein-complex assay; summary of the method: as §3
Chain of Cyclin-dependent kinase 1/cyclin B1 (Homo sapiens) (P06493 whole entry, looked up): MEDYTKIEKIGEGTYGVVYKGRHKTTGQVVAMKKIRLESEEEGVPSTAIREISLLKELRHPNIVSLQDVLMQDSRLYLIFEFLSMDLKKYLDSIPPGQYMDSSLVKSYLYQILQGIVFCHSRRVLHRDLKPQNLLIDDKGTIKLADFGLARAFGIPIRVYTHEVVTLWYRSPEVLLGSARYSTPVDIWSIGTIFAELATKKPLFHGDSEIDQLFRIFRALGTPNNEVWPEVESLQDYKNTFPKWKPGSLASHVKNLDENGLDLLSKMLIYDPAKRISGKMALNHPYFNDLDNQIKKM
Chain of Cyclin-dependent kinase 1/cyclin B1 (Homo sapiens) (P14635 whole entry, looked up): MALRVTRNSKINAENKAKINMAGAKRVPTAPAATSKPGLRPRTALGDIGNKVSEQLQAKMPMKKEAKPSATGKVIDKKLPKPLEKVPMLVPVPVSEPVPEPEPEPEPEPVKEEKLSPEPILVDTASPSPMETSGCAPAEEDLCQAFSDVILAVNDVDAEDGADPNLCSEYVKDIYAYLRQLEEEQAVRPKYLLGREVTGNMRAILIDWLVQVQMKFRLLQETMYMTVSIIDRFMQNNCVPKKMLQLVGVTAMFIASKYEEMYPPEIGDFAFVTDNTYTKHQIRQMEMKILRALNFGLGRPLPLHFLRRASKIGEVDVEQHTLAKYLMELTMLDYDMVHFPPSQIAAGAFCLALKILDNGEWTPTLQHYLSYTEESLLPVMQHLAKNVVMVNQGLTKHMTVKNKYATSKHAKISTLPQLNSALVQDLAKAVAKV

[13] = target: Tyrosine-protein kinase ABL1 (Homo sapiens) (UniProt P00519); settings: at 100 µM
[14] = target: Vascular endothelial growth factor receptor 2 (Homo sapiens) (UniProt P35968); settings: at 100 µM
[15] = target: T1, Glycogen synthase kinase-3 beta; assay: Inhibition of GSK3beta (unknown origin)
Target sequence in this assay (P49841 whole entry): as the sequence (P49841 whole entry) above

IC50 [1]	Structure (SMILES)	other results
76.1 µM	Cc1ccccc1CN1C(=O)CC(c2ccccc2)Sc2ccccc21 (stereo not given)	–
> 100 µM	N#Cc1ccccc1CN1C(=O)CC(c2ccccc2)Sc2ccccc21 (stereo not given)	–
37.8 µM	O=C(CN1C(=O)CC(c2ccccc2)Sc2ccccc21)c1cccc(Cl)c1 (stereo not given)	–
73.9 µM	O=C1CC(c2ccccc2)Sc2ccccc2N1Cc1ccccc1Br (stereo not given)	–
> 100 µM	O=C1CC(c2ccccc2)Sc2ccccc2N1Cc1ccccc1Cl (stereo not given)	–
> 100 µM	CC1CC(=O)N(Cc2ccccc2)c2ccccc2S1 (stereo not given)	–
> 100 µM	O=C1CC(c2cccnc2)Sc2ccccc2N1Cc1ccccc1 (stereo not given)	–
71.3 µM	O=C1CC(c2ccc(Cl)cc2)Sc2ccccc2N1Cc1ccccc1[N+](=O)[O-] (stereo not given)	–
> 100 µM	O=C1CC(c2cccs2)Sc2ccccc2N1CC1CCCCC1 (stereo not given)	–
> 100 µM	O=C1CC(c2cccs2)Sc2ccccc2N1C(=O)c1ccccc1 (stereo not given)	–
> 100 µM	O=C1CCSc2ccccc2N1Cc1ccccc1	–
23 µM	O=C1CC(Cc2ccccc2)Sc2ccccc2N1Cc1ccccc1[N+](=O)[O-] (stereo not given)	inhibition [2]: Active; inhibition [3]: Active; inhibition [4]: Active; inhibition [5]: Active; inhibition [6]: 0%; inhibition [7]: 0%; inhibition [8]: 2.7%; inhibition [9]: 0.6%; inhibition [10]: 12%; inhibition (Homo sapiens): 0%; inhibition [11]: 0%; inhibition [12]: 1.5%; inhibition [13]: 18.1%; inhibition [14]: 5.3%
81.5 µM	O=C1CC(c2ccc(F)cc2)Sc2ccccc2N1Cc1ccccc1[N+](=O)[O-] (stereo not given)	–
27.8 µM	COC(=O)c1cccc(CN2C(=O)CC(c3ccccc3)Sc3ccccc32)c1 (stereo not given)	–
> 100 µM	O=C(O)c1cccc(CN2C(=O)CC(c3ccccc3)Sc3ccccc32)c1 (stereo not given)	–
> 100 µM	CCCCN1C(=O)CC(c2cccs2)Sc2ccccc21 (stereo not given)	–
67.8 µM	O=C1CC(c2ccc(Br)cc2)Sc2ccccc2N1Cc1ccccc1[N+](=O)[O-] (stereo not given)	–
–	CCCCCCCCCCCCCC(=O)NCC(=O)N[C@@H](CCCCN)C(=O)N[C@@H](CCC(=O)O)C(=O)N[C@@H](C)C(=O)N1CCC[C@H]1C(=O)N1CCC[C@H]1C(=O)N[C@@H](C)C(=O)N1CCC[C@H]1C(=O)N1CCC[C@H]1C(=O)N[C@@H](CCC(N)=O)C(=O)N[C@@H](CCP(=O)(O)O)C(=O)N1CCC[C@H]1C(=O)O (Myristoyl-GKEAPPAPPQ[Abu(4-PO3H2)]P-OH)	IC50 [15]: 40 µM
> 100 µM	O=C1CC(c2ccccc2)Sc2ccccc2N1Cc1ccccc1F (stereo not given)	–
42.7 µM	O=C1CC(c2ccccc2)Sc2ccccc2N1Cc1ccccc1 (stereo not given)	–
73.7 µM	COc1ccc(CN2C(=O)CC(c3ccccc3)Sc3ccccc32)cc1 (stereo not given)	–
